Kir21 block: blocks the mouse Kir2.1 inward-rectifier potassium channel; P35561; HEK293-Kir2.1, FluxOR thallium flux fluorescence; active compounds read low; B-score at 10 µM; actives 0.85% (n = 310,000); AID 1672;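 active = fluorescence ratio B-score at or below minus 3 SD of library scores, with starting-brightness B-score within 2 SD, cut at about -4.2 in these data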;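 note: channel flux triggered by added potassium and thallium sulfate stimulus; B-score of peak minus minimum fluorescence over baseline after thallium stimulus; more negative B-score means stronger Kir2.1 block with less thallium influx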
hERG protect: compounds protecting human hERG from proarrhythmic drug block; CHO-hERG, FluxOR thallium flux, dofetilide IC70 present; AID 1511; actives 0.51% (n = 310,000); activation (rescue from dofetilide block), less the hit threshold, % at 10 µM;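 active = activation above the mean of controls blocked by dofetilide plus 5 SD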;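 note: thallium influx through hERG after potassium depolarization seen as dye fluorescence rise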
KCNK9 inh: inhibitors of human KCNK9 two-pore domain potassium channel. Q9NPC2. HEK293 KCNK9, FluxOR thallium flux fluorescence; active compounds read low. B-score at 10 µM. actives 1.2% (n = 310,000);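 active = ratio B-score over 3 SD below the library mean, with starting fluorescence within 5 SD of its mean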;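 note: negative B-score means less thallium flux so channel inhibition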
KCNK3 inh: human KCNK3 channel inhibition, primary screen; O14649; CHO-KCNK3 thallium flux, FluxOR fluorescence; active compounds read low; B-score at 10 µM; actives 0.84% (n = 340,000); AID 602410;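 active = B-score under library mean minus 4 SD, starting fluorescence ratio at most library mean plus 5 SD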;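 note: more negative B-score means stronger inhibition of thallium flux through KCNK3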
KCNQ1 pot: human KCNQ1 channel potentiation or activation. P51787. CHO-K1 KCNQ1, thallium flux FluxOR fluorescence; active compounds read high. B-score at 10 µM. actives 0.35% (n = 310,000);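 active = fluorescence ratio B-score, a plate-corrected score, at least three library SD, with initial intensity B-score within 5 SD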
Target sequence (P51787 whole entry, looked up): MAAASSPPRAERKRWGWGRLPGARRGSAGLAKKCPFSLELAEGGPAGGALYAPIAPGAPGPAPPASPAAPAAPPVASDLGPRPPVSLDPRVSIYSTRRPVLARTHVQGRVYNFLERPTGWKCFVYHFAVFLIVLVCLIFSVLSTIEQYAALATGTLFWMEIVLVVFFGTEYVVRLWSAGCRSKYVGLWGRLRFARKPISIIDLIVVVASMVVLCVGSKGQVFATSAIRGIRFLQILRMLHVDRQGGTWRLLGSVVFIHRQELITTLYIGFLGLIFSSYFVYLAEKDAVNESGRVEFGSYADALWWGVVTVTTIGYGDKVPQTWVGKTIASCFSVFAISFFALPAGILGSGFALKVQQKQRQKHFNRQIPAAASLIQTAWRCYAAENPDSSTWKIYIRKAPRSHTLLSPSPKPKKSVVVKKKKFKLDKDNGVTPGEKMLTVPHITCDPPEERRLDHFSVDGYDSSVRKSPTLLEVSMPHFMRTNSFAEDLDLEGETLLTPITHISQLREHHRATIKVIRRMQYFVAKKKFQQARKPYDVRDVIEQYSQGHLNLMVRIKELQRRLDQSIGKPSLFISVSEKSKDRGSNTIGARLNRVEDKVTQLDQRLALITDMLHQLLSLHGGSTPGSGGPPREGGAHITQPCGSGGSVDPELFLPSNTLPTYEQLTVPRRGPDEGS
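Medium – assay buffer, equal DMSO in all wells · Material – CHO-K1 cell line with stable KCNQ1 potassium channel expression · Signal – kinetic FluxOR thallium fluorescence, 10-s 1-Hz baseline, 110-s post-stimulus read · Compound – single concentration per compound, DMSO matched to controls · Schedule – 37 °C overnight plating, 90-min dark dye load, 20-min compound pretreatment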
KCNQ1 inh: blocks the human KCNQ1 potassium channel. P51787. CHO-K1 KCNQ1, FluxOR thallium flux fluorescence; active compounds read high. B-score at 10 µM. actives 1.3% (n = 310,000). AID 2642;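 active = compounds whose thallium flux B-score, printed positive for inhibition, exceeds three library SD while starting fluorescence stays within three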;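 note: channel opened by potassium depolarization with thallium stimulus after 20 min compound exposure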
A number is an active result; n = inactive; x = not tested or not shown. The list is not random: actives were taken first. Their share in the collection is about 3.7%.

SMILES	Kir21 block	hERG protect	KCNK9 inh	KCNK3 inh	KCNQ1 pot	KCNQ1 inh
CC(NCc1ccc(OCC(N)=O)cc1)C12CC3CC(CC(C3)C1)C2 (stereo unspecified)	n	n	n	n	n	n
CCOC(=O)c1cc(-c2ccc(Cl)cc2)nc2onc(C)c12	n	n	-8.03	x	n	n
O=[N+]([O-])c1cc(C(F)(F)F)ccc1NCCCCNS(=O)(=O)c1ccc(Cl)cc1	n	n	n	n	n	n
CCCOc1c(Br)cc(C(=O)OCC(=O)NC(=O)c2cccn2C)cc1OC	x	x	x	n	x	x
C[C@H](NC(=O)c1nc[nH]c1C(=O)N[C@H](C)c1ccccc1)C(=O)OC(C)(C)C	n	n	n	n	n	n
C#CCNC(=O)C1=C[C@@H](c2ccccc2)C[C@@H](OCc2ccc(CO)cc2)O1	-5.6	n	n	n	n	n
NC(=O)c1c(/N=C/c2cccnc2)sc2c1CCCC2	n	n	n	n	n	n
Cc1ccc2c(c1)N(S(=O)(=O)c1ccc(F)cc1)C(C(C)(C)C)CO2 (stereo unspecified)	n	n	n	n	n	7
Cc1ccc(N2C(=O)CSC2c2ccc3c(c2)OCO3)cc1 (stereo unspecified)	n	n	n	n	n	n
CCc1nnc(NC(=O)CSc2nc(-c3ccccc3)cc(-c3ccc(OC)cc3)c2C#N)s1	n	6.4	n	n	n	n
NC(N)=N/N=C/c1ccc(OCc2ccccc2)cc1	-11	n	n	n	n	n
O=C(NCc1cccs1)c1cc(-c2ccccc2)nn1CC1CC(c2cccc([N+](=O)[O-])c2)=NO1 (stereo unspecified)	n	n	n	n	n	n
O=c1oc2ccccc2c(Cl)c1CN1CCCCC1	n	n	n	n	15	n
Cc1ccc(-n2cc(C(=O)c3cc(Cl)ccc3O)cc(C#N)c2=O)cc1	n	n	n	n	n	n
CN(C)c1ccc(S(=O)(=O)N2CCCCC2)cc1NC(=O)CCNC(=O)c1ccc(Cl)cc1	x	x	x	n	x	x
CC(Sc1nnc(CN2CCCC2)n1Cc1ccccc1)C(=O)Nc1ccc(F)cc1Cl (stereo unspecified)	x	x	x	n	x	x
Cc1cccc2sc(NC(=O)c3ccc(OCC4CCCO4)cc3)nc12 (stereo unspecified)	n	6.5	n	n	n	n
CCc1nc(Nc2ccc3c(c2)OCCO3)c2oc3ccccc3c2n1	n	n	-7.6	n	n	n
CCCCCNCC(=O)Nc1cccc(C(=O)Nc2cccc(C(F)(F)F)c2)c1	n	n	n	n	n	6
CSCCC(NC(=O)/C(=C/c1ccco1)NC(=O)c1ccco1)C(=O)O (stereo unspecified)	n	n	n	n	n	n
Cc1nc(C)n(C(C)CNC(=O)c2ccco2)n1 (stereo unspecified)	n	n	n	n	n	n
COc1ccc(Cn2c(=S)[nH]c3ccccc32)cc1	n	7.2	n	n	n	n
CCCCCCCCC1=NCCc2c1[nH]c1ccccc21	-7.8	n	n	n	n	8
Cc1ccccc1C(=O)N1CCC(C(=O)OCc2ccccc2Cl)CC1	x	x	x	n	x	x
COc1ccc2cc(C(=O)C3CCCN(C(=O)c4cnccn4)C3)ccc2c1 (stereo unspecified)	n	n	n	n	n	n
SMILES	Kir21 block	hERG protect	KCNK9 inh	KCNK3 inh	KCNQ1 pot	KCNQ1 inh
CC1(C)CC(=O)CC(=NCC(=O)O)C1	n	4.7	n	n	n	n
O=c1ccn([C@@H]2O[C@H](CNS(=O)(=O)C3CC3)[C@@H](O)[C@H]2O)c(=O)[nH]1	x	x	x	n	x	x
CCCCOC(=O)N1CCOCCOCCOCC1	-4.7	n	n	n	n	n
COc1ccc2nc(N3CCCCC3)c(/C=C3\SC(=S)NC3=O)cc2c1	n	7.4	n	n	n	n
CCc1nnc(NC(=O)CSc2ccc(-c3ccc(-n4cccn4)cc3)nn2)s1	n	n	n	n	n	n
CN(C)c1ccc(N=Cc2nc(-c3ccccc3)oc2OC(=O)c2cccc(Br)c2)cc1	n	n	-6.6	n	n	n
c1ccc(COCCN2CCN(CCOCc3ccccc3)CC2)cc1	n	n	n	n	n	n
O=C(CSc1ccc(S(=O)(=O)N2CCCCC2)cn1)Nc1ccccc1Br	x	x	x	n	x	x
CCc1cc2ccc(C)cc2nc1SCC(=O)Nc1c[nH]c(=O)[nH]c1=O	n	n	n	n	n	n
Cc1cc(NC(C)c2ccccc2)n2ncc(-c3ccccc3)c2n1 (stereo unspecified)	n	n	n	n	n	n
COC(=O)C(CCSC)NS(=O)(=O)c1ccc(Cl)cc1 (stereo unspecified)	n	n	n	n	n	n
S=c1nn[nH]n1C12CC3CC(CC(C3)C1)C2	n	13.8	n	n	9	n
CCN(c1ccccc1)S(=O)(=O)c1cccc(C(=O)OCC(=O)Nc2ccc(NC(C)=O)cc2)c1	x	x	x	n	x	x
COc1ccc(C2CC(c3ccccc3)=NN2c2ccc(/C=N/NC(=O)c3ccncc3)cc2)cc1 (stereo unspecified)	n	n	n	n	n	6
COC(=O)c1c(NC(=O)CSc2nnnn2-c2ccc3c(c2)OCO3)sc(C)c1C	n	n	-6.89	n	n	n
COc1cc(/C=N/O)cc(Br)c1OCC(=O)NCc1ccccc1	-5.97	n	n	n	n	n
CCOc1cc(CNCc2cccs2)cc(Br)c1OCC	-5.6	n	n	n	n	n
C=CCNC(=O)CN1N=C(c2ccc(C)cc2)CCC1=O	n	n	n	n	n	n
CCCCOc1cc(=O)[nH]c(=O)[nH]1	n	4.7	n	n	n	n
Cc1cccc(-c2ccc3c(c2)C2CC3CCN2C)c1 (stereo unspecified)	x	x	x	n	x	x
O=C(NN=C1c2ccccc2-c2ccccc21)c1cccc(Br)c1	n	46.1	n	n	18	n
COC(=O)C(Cc1ccccc1)NC(=O)CNC(=O)c1ccc(Br)cc1 (stereo unspecified)	n	n	-7.1	n	n	n
COc1ccc(-n2cc(C(=O)c3cc(Cl)ccc3O)cc(C#N)c2=O)cc1	n	n	n	n	n	6
O=C(COC(=O)c1cccc(S(=O)(=O)N2CCc3ccccc3C2)c1)NCc1ccco1	n	n	n	n	n	n
Cc1ccc(C(=O)N2CCN(c3ccccn3)CC2)cc1	n	n	n	n	n	n
COc1cccc(NC(=O)c2ccc(-n3cnnn3)cc2)c1	n	n	n	n	n	n
O=C(COC(=O)c1c[nH]c2ccccc12)Nc1cccc(F)c1	x	x	x	n	x	x
COC(=O)[C@@H](Cc1c[nH]c2ccccc12)NCc1ccc(B(O)O)cc1	x	x	x	n	x	x
CCCN(CCC)S(=O)(=O)c1ccc(C(=O)NCc2ccco2)cc1	n	n	n	n	n	n

High-throughput results deposited in PubChem BioAssay by Johns Hopkins Ion Channel Center.
